# Assay outcomes (PubChem)
# Rows were chosen to be rich in hits. Some 4.6% of all compounds tested hit in one or more screens of this group.
# CHO parental Ca: counter-screen for OX1R antagonists: effect in parental CHO cells | hit rate 0.63% among 330,000 | inhibition, % at 5.6 µM | parental CHO-K1, ATP-induced calcium, Fluo-8 fluorescence;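 active means inhibition above that plate's mean sample inhibition plus 3 SD, cut at about 26% in these data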
#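 Assay system: untransfected parental CHO cell line. Also added: ATP agonist challenge. Dosing: one dose, 5.6 µM nominal. Measured by: Fluo-8 fluorescence. Read-out: % inhibition. Benchmarks: ATP wells versus no-ATP DMSO wells. Repeats: no replicates.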
# TAAR1 ag: agonists of human TAAR1 | Q96RJ0 | CHO RD-HGA16 TAAR1, Fluo-8 calcium fluorescence; vehicle wells 0%, saturating PEA agonist 100% | activation, % at 3 µM | hit rate 0.99% among 360,000 | AID 624467;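 active means activation above the mean activation of all test compounds in the run plus 3 SD, cut at about 38% in these data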
# Target sequence (Q96RJ0 whole entry, looked up): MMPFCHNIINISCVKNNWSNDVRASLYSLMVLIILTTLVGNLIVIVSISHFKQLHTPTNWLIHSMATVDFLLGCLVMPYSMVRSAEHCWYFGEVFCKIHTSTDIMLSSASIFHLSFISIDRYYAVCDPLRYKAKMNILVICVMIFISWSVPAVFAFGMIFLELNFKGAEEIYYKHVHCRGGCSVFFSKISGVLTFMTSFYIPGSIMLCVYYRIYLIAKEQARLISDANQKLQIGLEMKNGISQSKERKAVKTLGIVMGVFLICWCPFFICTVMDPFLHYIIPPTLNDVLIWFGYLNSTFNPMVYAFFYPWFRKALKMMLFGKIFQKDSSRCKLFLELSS
#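 Repeats: no replicates (n 1) | Material: CHO-derived RD-HGA16 cells with stable Gα16 and human TAAR1 | Technique: Kinetic Fluo-8 calcium fluorescence | Schedule: 17-24 h seeding, 75 min 37 °C dye, 30 min RT | Evaluation: % activation from peak over basal fluorescence ratio, DMSO-to-PEA scaled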
# GPR7 antagonist: antagonists of human GPR7 (neuropeptides B/W receptor 1) | GPR7-expressing cells, fluorescence antagonist assay | inhibition, % at 4.4 µM | hit rate 1.1% among 290,000 | AID 1861; in the data active means inhibition above about 16%, passing the limit was not always enough;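 further: cells stimulated with the agonist NPW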
# Target sequence (P48145 whole entry, looked up): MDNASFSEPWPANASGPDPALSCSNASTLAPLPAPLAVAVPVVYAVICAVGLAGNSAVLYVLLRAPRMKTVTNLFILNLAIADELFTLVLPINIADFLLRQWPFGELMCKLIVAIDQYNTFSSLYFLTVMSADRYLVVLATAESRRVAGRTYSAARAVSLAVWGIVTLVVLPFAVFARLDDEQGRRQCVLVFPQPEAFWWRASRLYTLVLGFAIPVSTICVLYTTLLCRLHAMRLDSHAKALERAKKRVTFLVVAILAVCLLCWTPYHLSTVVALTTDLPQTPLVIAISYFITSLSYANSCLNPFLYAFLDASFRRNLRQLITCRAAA
# OX1R antag-1: antagonists of human orexin 1 receptor (OX1R). hit rate 1.8% among 330,000. OX1R-expressing cells, FRET antagonist read-out. O43613. inhibition, % at 6.6 µM. AID 485270; in the data active means inhibition mostly above about 38%, no sharp cut-off; inactive means mostly below about 40%
# OX1R antag-2: human HCRTR1 antagonism. O43613. CHO/OX1R cells, Fluo-8 calcium fluorescence, orexin A. inhibition, % at 5 µM. hit rate 0.43% among 330,000. AID 434989;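 active means inhibition above its plate's threshold, mean inhibition of all tested compounds on the plate plus 3 SD, cut at about 37% in these data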
# TAAR1 antagonist: antagonists of human TAAR1. CHO RD-HGA16 TAAR1, Fluo-8 calcium fluorescence, antagonist. Q96RJ0. hit rate 1.5% among 360,000. inhibition, % at 3 µM. AID 624466;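 active means inhibition above a per-plate cutoff, the mean inhibition of test compounds on that plate plus 3 SD, cut at about 49% in these data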
#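 Material: RD-HGA16 CHO cells with stable hTAAR1 and Gα16; Dosing: single nominal final test compound concentration of 3 µM; Schedule: seeding 17-24 h prior, 75-min 37 °C, 30-min RT dye loading; Detection: kinetic Fluo-8 calcium fluorescence measurement; Measure: % inhibition from peak post-agonist over basal fluorescence ratio; Benchmarks: vehicle and agonist controls.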
# Hits are given with their value; n = inactive; x = no result given.
SMILES,CHO parental Ca,TAAR1 ag,GPR7 antagonist,OX1R antag-1,OX1R antag-2,TAAR1 antagonist
Cc1ccc(S(=O)(=O)/N=C2/C=C(Sc3ncn[nH]3)C(=O)c3ccccc32)cc1,n,x,n,59,n,x
Cc1nc(SCC(=O)c2cccs2)c2oc3ccccc3c2n1,n,n,n,73,n,n
CC(=O)N(Cc1ccc(F)cc1)c1cccc(C)c1C,n,n,n,n,n,n
CC(C)c1c(C(=O)N/N=C/c2ccc(OCc3ccc(F)cc3)cc2)nnn1-c1nonc1N,n,n,n,n,n,n
Cc1ccccc1N(CC(=O)N/N=C/c1ccc(N(C)C)cc1)C(=O)c1ccccc1,n,n,n,62.6,n,n
COc1ccccc1N1CCN(C(=O)C(=O)c2cccc([N+](=O)[O-])c2)CC1,x,n,x,x,x,n
Cc1ccc2c(CN3CCN(Cc4ccc5c(c4)OCO5)CC3)cc(=O)oc2c1C,n,n,n,n,n,n
CC(NC(=O)c1ccccc1NC(=O)CN1CCN(c2ccccc2O)CC1)c1ccccc1 (stereo unspecified),n,n,x,n,n,n
N#CC1=C(N)NC(SCc2ccc(F)cc2)=C(C#N)C12CCCCC2,n,n,n,n,n,54
CN(CC(=O)N1CCCCC1)S(=O)(=O)c1cccc2cccnc12,n,n,n,n,n,n
O=[N+]([O-])c1ccc(N2CCN(C(=S)NC3CCCCC3)CC2)cc1,32.6,n,n,n,48.8,52.3
O=C1CCCc2c1nc(-c1ccc([N+](=O)[O-])cc1)n2O,n,n,n,48.4,n,n
CCOc1ccc(Nc2ccc(C(=O)O)cc2[N+](=O)[O-])cc1,n,n,n,n,n,n
COc1cc(/C=C2\C(=O)N(CCC#N)N=C2C)ccc1OCC(=O)Nc1ccccc1,n,n,n,n,n,54
CCOC(=O)CNC1CC(=O)N(c2ccc(Br)cc2)C1=O (stereo unspecified),n,n,n,n,n,n
C/C(=N\Nc1nc2ccccc2s1)c1ccc(Br)s1,n,n,n,n,n,n
CCCCc1ccc(NC(=O)c2ccc(N(C)S(C)(=O)=O)cc2)cc1,68.7,n,n,n,n,n
Cc1ccsc1-c1nc(CSCC(=O)N2CCN(c3ccccc3)CC2)c(C)o1,n,n,n,37.8,n,n
COc1ccc(NS(=O)(=O)c2cccc(C(=O)NCc3ccccc3CN3CCOCC3)c2)cc1,x,n,x,x,x,n
C1=C(c2ccccc2)CCN(c2ncnc3nc[nH]c23)C1,n,n,n,50.2,n,n
COc1cc(C(C(=O)NC2CCCC2)N(Cc2ccco2)C(=O)c2snc(C(N)=O)c2N)cc(OC)c1OC (stereo unspecified),n,n,n,n,n,n
CC(=O)c1c(C)n(-c2cccc(Cl)c2)c2ccc(O)cc12,n,n,n,n,n,51.1
Clc1ccc(C(Cn2ccnc2)OCc2c(Cl)cccc2Cl)c(Cl)c1 (stereo unspecified),60.2,n,x,n,n,51.0
O=C(OCC(=O)N1CCc2ccccc2C1)c1ccc(F)cc1Cl,n,n,x,n,n,n
C[C@@H]1NC(=O)[C@H](CCCN=C(N)N)NC(=O)c2cc([N+](=O)[O-])cc(I)c2OCC[C@@H](C(=O)NC(CC(=O)O)C(N)=O)NC1=O (stereo partly specified),n,x,n,n,n,x
SMILES,CHO parental Ca,TAAR1 ag,GPR7 antagonist,OX1R antag-1,OX1R antag-2,TAAR1 antagonist
CCCc1cc(C(=O)N2CCCC(C(=O)c3cc(C)c(OC)c(C)c3)C2)n(C)n1 (stereo unspecified),n,n,n,36.8,n,n
Cc1cccc(NS(=O)(=O)c2nnc(NC(=O)c3cccc(C)c3)s2)c1,n,n,n,63,n,n
O=C(NNC(=O)c1cc([N+](=O)[O-])ccc1Cl)c1cccs1,n,n,n,46.1,n,n
NC(c1csc(Nc2nncc3ccccc23)n1)c1ccccc1Cl (stereo unspecified),x,50.5,x,x,x,n
Cc1cccc(OCC(=O)Nc2nc3ccc([N+](=O)[O-])cc3s2)c1C,n,n,n,n,n,n
COc1ccccc1NC(=O)c1cc(-c2ccc(OC)c(OC)c2)nc2ccccc12,x,n,n,x,x,55
O=C(COC(=O)C1CCN(S(=O)(=O)c2ccc(Cl)c(C(F)(F)F)c2)CC1)NCC1CCCO1 (stereo unspecified),x,n,x,x,x,n
CN(C)S(=O)(=O)c1cccc(C(=O)NCC2CCCCC2)c1,n,n,n,n,n,n
CC1CN(Cc2cc(=O)n3ccsc3n2)CC(C)O1 (stereo unspecified),n,40.1,n,n,n,n
COc1ccc(OCCCC(=O)OC(C)C(=O)Nc2cccc(C(C)=O)c2)cc1 (stereo unspecified),n,n,n,64.2,n,n
CCC(=O)c1ccc(OCC(=O)Nc2cccc(S(=O)(=O)N(C)c3ccccc3)c2)cc1,44,n,x,27,77,76
Cc1cccn2c(=O)c3cc(C(=O)NCC4CCCO4)c(=N)n(CCN4CCOCC4)c3nc12 (stereo unspecified),n,n,n,162.1,n,n
O=C(OCc1nnc(-c2ccc([N+](=O)[O-])cc2)o1)C1CC(=O)N(CCc2ccccc2)C1 (stereo unspecified),n,n,x,59.5,n,n
Cc1ccc(S(=O)(=O)N2CCN(CC(=O)N3CCOCC3)CC2)cc1,n,n,n,n,n,n
CN(C)C(=O)CSc1nnc(-c2cc(-c3cccs3)nc3ccccc23)o1,n,n,n,n,n,50
CCc1ccccc1N1C(=O)CN(Cc2cc(OC)c(OC)c(OC)c2)C1=S,n,n,n,37,n,n
COCOc1cccc(CN2CCC2(C)C(=O)Nc2ccc(OC)c(OC)c2)c1 (stereo unspecified),x,n,x,x,x,n
CN(C)C(=S)Oc1ccccc1C1(C)OCCO1,x,n,x,x,x,n
CCOC(=O)C1(CC2CCCCO2)CCN(Cc2nccn2-c2cccc(C)c2)CC1 (stereo unspecified),n,n,19.4,n,n,n
Cc1cc2c(N=O)c(NO)ccc2[nH]1,n,x,n,62,n,x
CCN(CC)CCCNC(=O)c1cc2cc(Cl)ccc2nc1N,x,n,x,x,x,n
Cc1cccc(Nc2nc(-c3ccccn3)cs2)n1,n,n,n,66,n,n
CCN(C(=O)CN1C(=O)NC2(CCC(C)CC2)C1=O)C1CCCCC1 (stereo unspecified),x,n,x,x,x,n
Cc1ccc(/C=C2\SC(=S)N(CCC(=O)NNS(=O)(=O)c3ccc(C)cc3)C2=O)cc1,n,n,21,n,n,n
C[n+]1ccccc1/C=C/c1ccc([N+](=O)[O-])cc1,n,n,n,36,n,n
Cn1c(N)c(-c2ccccc2)c2ccc([N+](=O)[O-])cc2c1=O,42.6,n,n,n,53.1,n
Cc1cc(C)c(C)c(S(=O)(=O)NC(C(=O)NCCc2ccco2)C(C)C)c1C (stereo unspecified),n,n,x,n,n,n
